Source: PubChem BioAssay
mIAP activ: mouse IAP activation. muIAP, CDP-Star luminescence, 30 min; active compounds read high; 1 = vehicle-only enzyme signal, 0 = enzyme-free wells. activation factor at 10 µM. 330,000 tested, 0.24% active. AID 2805;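 active = activation factor of at least 2 at 20 µM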
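Assay system: mouse IAP enzyme; Reagent: CDP-Star chemiluminescent phosphatase substrate; Compound: DMSO-dissolved test compounds; Incubation: 30 min, room temperature; Technique: luminescence from enzymatic CDP-Star hydrolysis; Controls: DMSO-only wells and no-enzyme negative control.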
hIAP act: human IAP activation | activation factor at 10 µM | P09923 | AID 2524 | purified human IAP, CDP-Star luminescence, 30 min; active compounds read high; 1 = vehicle-only enzyme, 0 = enzyme-free background | 330,000 tested, 0.16% active;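 active = activation factor of the enzyme at least 2-fold when tested at 20 µM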
Target sequence (P09923 whole entry, looked up): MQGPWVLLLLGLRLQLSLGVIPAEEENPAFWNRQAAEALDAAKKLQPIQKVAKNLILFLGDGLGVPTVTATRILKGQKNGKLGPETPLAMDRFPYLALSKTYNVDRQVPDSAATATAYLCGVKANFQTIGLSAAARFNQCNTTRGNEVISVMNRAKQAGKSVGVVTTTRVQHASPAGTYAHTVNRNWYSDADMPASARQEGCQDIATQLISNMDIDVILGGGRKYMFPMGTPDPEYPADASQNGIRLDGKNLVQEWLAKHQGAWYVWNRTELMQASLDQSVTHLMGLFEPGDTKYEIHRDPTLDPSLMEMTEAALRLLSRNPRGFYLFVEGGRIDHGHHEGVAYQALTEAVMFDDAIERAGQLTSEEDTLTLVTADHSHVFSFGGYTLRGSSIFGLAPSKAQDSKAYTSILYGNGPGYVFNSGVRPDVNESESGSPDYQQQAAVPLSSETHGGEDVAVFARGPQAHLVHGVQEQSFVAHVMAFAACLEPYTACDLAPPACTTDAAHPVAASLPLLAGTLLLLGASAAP
bIAP inh: intestinal alkaline phosphatase (bovine) inhibition | purified bovine IAP, CDP-star luminescence, 30 min | inhibition, % at 20 µM | 190,000 tested, under 10 active;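 active = over 50% inhibition of intestinal alkaline phosphatase at 20 µM in the single-dose screen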
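System: purified bovine intestinal alkaline phosphatase (IAP) enzyme; Input: IAP diluted 1/65,000,000 in the well; Measured by: CDP-star luminescence signal; Compound dosing: 20 µM single dose; Incubation: 30 min reaction at room temperature.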
mIAP inh: mouse IAP inhibition | inhibition, % at 10 µM | AID 2806 | 330,000 tested, 0.2% active | purified mouse IAP, CDP-Star luminescence, 30 min;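 active = inhibition of at least 40% at 10 µM in the primary screen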;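 note: plate controls were DMSO with enzyme for no effect and no enzyme wells for full effect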
bIAP act: increases bovine intestinal alkaline phosphatase activity. purified bovine IAP, CDP-star luminescence, 30 min; active compounds read high; fold of DMSO-control signal, blank-subtracted. activation factor at 20 µM. 200,000 tested, 0.17% active;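 active = activation factor of 2 or more at 20 µM, a signal rise over negative controls twice the positive control's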
hIAP inh: blocks human intestinal alkaline phosphatase; purified IAP, CDP-Star luminescence, 30 min; inhibition, % at 10 µM; 330,000 tested, 0.12% active;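 active = inhibition reaching a set limit with compound at 10 µM in the primary screen, cut at about 35% in these data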;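 note: plate controls were DMSO wells with enzyme for no effect and no-enzyme buffer wells for full effect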
hIAP act confirm: human IAP activation confirmation; shares compounds with hIAP act; purified IAP, CDP-Star luminescence, 30 min; active compounds read low; activation (%Activity, negative = activation), % at 8.3 µM; 880 tested, 10% active;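 active = at least twofold enzyme activation in any of six single-dose repeats, which the averaged readout prints as negative percent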
* hit, by the source's call; x = not tested or not shown. Shown are actives, neighbours in structure and some others; about 0.77% of the full set was active somewhere.

SMILES	mIAP activ	hIAP act	bIAP inh	mIAP inh	bIAP act	hIAP inh	hIAP act confirm
CCOCCCNc1nc2c(C)cccn2c(=O)c1/C=C1\SC(=S)N(C(C)CC)C1=O (centres undefined)	0.7	0.638	x	30.0	x	36.2*	0.5
CC(C)(C)c1cn(-c2ccc(F)cc2)c(=S)[nH]1	0.967	0.648	38.4	3.3	0.6	35.2*	3.1
Cc1ccc(NCc2ccc([N+](=O)[O-])s2)cc1	0.94	0.632	x	6.0	x	36.8*	26.1
Cc1ccc(S(=O)(=O)N2CCCCC2C(=O)O)s1 (centres undefined)	0.982	0.926	0.1	1.8	1	7.4	x
Cc1ccc(C(=O)NNC(=O)CCC(=O)NCc2ccccc2)cc1Br	0.892	2.21*	x	10.8	x	-121.3	1.6
O=C(O)CCn1nnc(-c2cccs2)n1	1.03	2.03*	0.5	-3.5	1	-103.2	-0.3
Cc1c(Cl)cccc1NC(=O)C(=O)NNS(=O)(=O)c1ccc(F)cc1	0.803	2.39*	x	19.7	x	-139.1	-20.5
COc1cc(/C=C/C(=O)OCC(=O)NC(=O)NC2CCCCC2)ccc1OC(F)F	0.954	0.649	x	4.6	x	35.1*	78.7
C#CCOCCOCCOCCNc1nc(N2CCN(C(=O)CCCCCCCCCCNC(=O)[C@H](CCCCN)n3cc(CCCC(=O)O)nn3)CC2)nc(N2CCN(C(=O)CCCCCCCCCCNC(=O)[C@@H]([C@H](C)O)n3cc(C)nn3)CC2)n1	1.19	1.05	x	-19.0	x	-4.7	x
COc1cc(/C=C2\SC(=S)N(NC(=O)c3cccc(O)c3)C2=O)ccc1O	0.714	0.739	x	28.6	x	26.1	x
CC(Oc1ccc(F)cc1F)C(=O)NNC(=S)NCC1CCCO1 (centres undefined)	1.03	2.23*	x	-3.4	x	-123.4	1.1
CN(C)c1ccc(N=Nc2ccccc2C(=O)OCC(=O)NC2CCCC2)cc1	0.715	0.605	-6.3	28.5	1.1	39.5*	10.0
O=C(CNC(=S)N(CCCN1CCOCC1)Cc1cccs1)NCc1ccc(Cl)cc1	1.08	2.86*	x	-8.1	x	-186.3	-51.1
O=C(Nc1ccccc1C(=O)N1CCOCC1)c1ccc(Br)cc1	1.04	1.05	x	-4.0	x	-5.0	x
CCc1ccc(NC(=O)C2CCN(S(=O)(=O)c3c(C)[nH]c(=O)[nH]c3=O)CC2)cc1	1.06	2.52*	-9.1	-6.3	1.1	-152.0	3.9
Cc1ccccc1N=C(NO)c1cccnc1	0.987	0.917	x	1.3	x	8.3	x
O=C(c1cccs1)N(c1ccc(Br)cc1)C1C=CS(=O)(=O)C1 (centres undefined)	0.876	1.06	-3.6	12.4	1	-6.3	x
O=C(CC1CCCCC1)Nc1ncn[nH]1	1.1	2.02*	-183.2	-9.8	2.8*	-101.8	-53.5
O=C(OCc1ccccn1)C1CCN(C(=O)c2ccc(Cl)cc2)CC1	0.99	0.897	x	1.0	x	10.3	x
O=C(CN1CCN(S(=O)(=O)c2ccc3ccccc3c2)CC1)Nc1ccc2c(c1)CCC2	0.828	2.04*	12.3	17.2	0.9	-103.7	-3.1
COC(=O)c1ccc(N2CCOCC2)c(NC(=O)Nc2cccc(OC)c2)c1	1.23	0.999	-1.0	-23.1	1	0.1	x
O=C(NCC(=O)N1CCCC(C(F)(F)F)C1)c1ccc(Br)o1 (centres undefined)	0.943	1.02	x	5.7	x	-2.3	x
O=C(Cn1c(COc2ccccc2)nc2ccccc21)Nc1cccc(Cl)c1	1.06	0.99	-19.2	-6.3	1.2	1.0	x
O=C(NCc1cccnc1)Nc1cccc(C(F)(F)F)c1	1.08	1.2	x	-8.4	x	-19.8	x
Cc1nn(CC(=O)O)c(C)c1NC(=O)c1cccs1	1.02	0.582	x	-1.8	x	41.8*	14.4
SMILES	mIAP activ	hIAP act	bIAP inh	mIAP inh	bIAP act	hIAP inh	hIAP act confirm
CCN(CC(=O)NC(c1ccccc1)c1ccccc1)Cc1nc2ccccc2c(=O)[nH]1	1.65	2.13*	-142.0	-65.0	2.4*	-112.8	-64.9
CCN(CC)C(=O)CSc1nc(O)c(Cc2ccccc2)c(=O)n1-c1ccccc1C	0.948	0.966	x	5.2	x	3.3	x
O=C(Nc1nnc(Cc2ccc([N+](=O)[O-])cc2)s1)Nc1ccccc1F	0.921	0.955	10.3	7.9	0.9	4.5	x
O=C(/C=C/c1ccc(O)cc1)c1ccc(NC2=C(N3CCCCC3)C(=O)c3ccccc3C2=O)cc1	0.709	0.647	35.1	29.1	0.6	35.3*	0.0
CCCCCN(C(=O)CCC(=O)OCc1cccc(Br)c1)c1c(N)n(CCCC)c(=O)[nH]c1=O	1.1	0.995	x	-9.9	x	0.5	x
Cc1ccc(C2(O)C(=O)c3ccccc3C2=O)c(O)c1C	1.04	1.01	x	-4.1	x	-1.0	x
CCOC(=O)C1=C(c2ccccc2)N=c2s/c(=C\c3cccc(O)c3)c(=O)n2C1c1cccs1 (centres undefined)	0.924	0.802	-1.3	7.6	1	19.8	x
CN1C(=O)/C(=C\c2cc(N=Nc3ccccc3)ccc2O)SC1=S	0.739	0.616	27.0	26.1	0.7	38.3*	2.7
Cc1cc(C(=O)NNC(=O)COc2c(C)cc(Br)cc2C)n[nH]1	0.784	2.21*	x	21.6	x	-120.5	-0.1
COc1ccc(/C=C/C(=O)N(C)C2(C)CCS(=O)(=O)C2)cc1 (centres undefined)	0.986	1.18	x	1.4	x	-17.6	x
CCN1CCN(C(=O)c2ccccc2N(Cc2ccccc2)S(=O)(=O)c2ccc(OC)cc2)CC1	1.01	0.96	x	-1.2	x	4.0	x
C[C@@H]1O[C@@H](Oc2c(-c3ccc(O)c(O)c3)oc3cc(O)cc(O)c3c2=O)[C@H](O)[C@H](O)[C@H]1O	0.627	0.644	x	37.3	x	35.6*	1.0
O=C(O)c1ccc(NS(=O)(=O)c2ccc3c(c2)C2C=CCC2C(c2ccccc2F)N3)cc1 (centres undefined)	0.945	0.934	10.6	5.5	0.9	6.6	x
CN(C)CCNC(=S)Nc1ccc(-c2nc3ccccc3[nH]2)cc1	1.12	0.956	-3.5	-11.9	1	4.4	x
CN(CC(=O)Nc1ccccc1F)CC(=O)Nc1ccc(F)c(F)c1F	1.03	2.11*	-45.1	-2.6	1.5	-111.0	51.6
CNC(=O)Nc1cccc(C(F)(F)F)c1	0.907	0.936	5.9	9.3	0.9	6.4	x
COc1ccc(-n2cc(CNCc3cccnc3)c(-c3cccc(F)c3)n2)cc1	0.983	0.937	-6.6	1.7	1.1	6.3	x
N#C/C(=C\c1ccccc1)C(=O)NC(=O)Oc1ccccc1	1.03	0.622	5.1	-3.1	0.9	37.8*	-5.7
CCOc1ccc(CCNC(=O)C2CCCN(c3ncnc4c3nc3n4CCCCC3)C2)cc1 (centres undefined)	1.01	1.11	x	-0.7	x	-10.8	x
COc1ccc(C2CC(c3ccc(C(F)(F)F)cc3)=NN2c2ccc(S(N)(=O)=O)cc2)cc1 (centres undefined)	1.74	x	x	-74.4	x	x	x
COC(CNC(=O)CNC(=S)N(CCCN1CCOCC1)Cc1cccs1)OC	1.18	1.28	7.8	-18.2	0.9	-28.2	x
O=C(NNc1ncnc2c1cnn2-c1ccc(F)cc1)c1ccco1	0.987	2.63*	x	1.3	x	-163.3	-47.2*
O=C1NC(=S)S/C1=C/c1ccc(N2CCOCC2)o1	0.471	0.853	-1.9	52.9*	1	14.7	x
